Assay results published in ChEMBL document CHEMBL1255564, “A novel series of positive modulators of the AMPA receptor: discovery and structure based hit-to-lead studies” (Bioorg Med Chem Lett, 2010).
Converted amounts (≈) assume the structure as drawn.

Experiments:
[1] = […]
Summary of the method: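 Cells washed in low-Ca buffer (pH 7.4, 2 mM CaCl₂) with 0.625 mM probenecid. Glutamate ± compound added in 20 mM CaCl₂ buffer. Ca²⁺ fluorescence read; pEC50 is the mean of two experiments run in duplicate.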

[2] = Clearance in Wistar rat at 2 mg/kg, iv; assay type: ADME, organism-based; design: dose 2 mg/kg, route intravenous; details: in vivo
[3] = Intrinsic clearance in rat liver microsomes; assay type: ADME, Microsome
[4] = Permeability from basolateral to apical side of human Caco-2 cells; assay type: ADME, cell-based; details: read-out: permeability
[5] = Intrinsic clearance in human liver microsomes; assay type: ADME, Microsome
[6] = Volume of distribution at steady state in Wistar rat at 2 mg/kg, iv; assay type: ADME, organism-based; design: dose 2 mg/kg, route intravenous; details: in vivo, read-out: Vdss
[7] = Permeability from apical to basolateral side of human Caco-2 cells; assay type: ADME, cell-based; details: read-out: permeability
[8] = Half life in Wistar rat at 2 mg/kg, iv; assay type: ADME, organism-based; design: dose 2 mg/kg, route intravenous; details: in vivo
[9] = Aqueous solubility of the compound; assay type: physicochemical

Row | pEC50 [1] | Structure (SMILES) | also measured
1 | < 4.5 | NC(=O)c1c(NC(=O)Cn2c(C(F)(F)F)nc3ccccc32)sc2c1CCCC2 | –
2 | 5.8 | NC(=O)c1c(NC(=O)Cn2nc(C(F)(F)F)cc2C(F)(F)F)sc2c1CCCC2 | microsomal CLint [3]: 200 µL/min/mg; solubility [9]: < 1 µg/mL; microsomal CLint [5]: 174 µL/min/mg
3 | 7.3 | O=C(Cn1nc(C(F)(F)F)c2c1CCCC2)Nc1sc2c(c1C(=O)NCCO)CCCC2 | –
4 | 6.7 | NC(=O)c1c(NC(=O)Cn2nc(C(F)(F)F)c3c2CCCC3)sc2c1CCOC2 | microsomal CLint [5]: > 270 µL/min/mg
5 | 6.1 | Cc1sc(NC(=O)Cn2nc(C(F)(F)F)c3c2CCCC3)c(C(N)=O)c1C | –
6 | 5.7 | CNCCNC(=O)c1c(NC(=O)Cn2nc(C(F)(F)F)c3c2CCCC3)sc2c1CCCC2 | –
7 | 7 | CS(=O)(=O)NCCNC(=O)c1c(NC(=O)Cn2nc(C(F)(F)F)c3c2CCCC3)sc2c1CCCC2 | –
8 | 5.2 | CN(C)CCNC(=O)c1c(NC(=O)Cn2nc(C(F)(F)F)c3c2CCCC3)sc2c1CCCC2 | –
9 | < 4.5 | Cc1cc(C)n(CC(=O)Nc2sc3c(c2C(N)=O)CCCC3)n1 | –
10 | 6.4 | NC(=O)c1c(NC(=O)Cn2nc(C(F)(F)F)c3cnccc32)sc2c1CCCC2 | microsomal CLint [3]: 91 µL/min/mg

Further lines, the compound ahead of its results:

Row | Structure (SMILES) | pEC50 [1] | also measured
11 | NCCNC(=O)c1c(NC(=O)Cn2nc(C(F)(F)F)c3c2CCCC3)sc2c1CCCC2 | 5.8 | –
12 | NCCCNC(=O)c1c(NC(=O)Cn2nc(C(F)(F)F)c3c2CCCC3)sc2c1CCCC2 | 6.4 | clearance [2]: 21 mL/min/kg; microsomal CLint [3]: 77 µL/min/mg; Papp B→A [4]: 5.5 ×10⁻⁶ cm/s; microsomal CLint [5]: 17 µL/min/mg; Vd [6]: 3.8 L/kg; Papp A→B [7]: 3.4 ×10⁻⁶ cm/s; half-life [8]: 3.2 h
13 | NCCCCNC(=O)c1c(NC(=O)Cn2nc(C(F)(F)F)c3c2CCCC3)sc2c1CCCC2 | 5.9 | –
14 | NC(=O)c1ccsc1NC(=O)Cn1nc(C(F)(F)F)c2c1CCCC2 | 5.2 | solubility [9]: 10 µg/mL (≈ 26.9 µM)
15 | O=C(Cn1nc(C(F)(F)F)c2c1CCCC2)Nc1sc2c(c1C(=O)N[C@@H]1CCNC1)CCCC2 | 6.6 | –
16 | O=C(Cn1nc(C(F)(F)F)c2c1CCCC2)Nc1sc2c(c1C(=O)N[C@H]1CCNC1)CCCC2 | 5.8 | –
17 | NC(=O)c1c(NC(=O)Cn2ccc(C(F)(F)F)n2)sc2c1CCCC2 | 5.3 | –
18 | CCNC(=O)c1c(NC(=O)Cn2nc(C(F)(F)F)c3c2CCCC3)sc2c1CCCC2 | 6.5 | –
19 | NC(=O)c1c(NC(=O)Cn2nc(C(F)(F)F)c3c2CCCC3)sc2c1CCCC2 | 6.7 | –
20 | NC(=O)c1c(CO)csc1NC(=O)Cn1nc(C(F)(F)F)c2c1CCCC2 | 5.5 | –
21 | O=C(Cn1nc(C(F)(F)F)c2c1CCCC2)Nc1sc2c(c1C(=O)NCC1CNC1)CCCC2 | 6.2 | –
22 | CCc1c(C)sc(NC(=O)Cn2nc(C(F)(F)F)c3c2CCCC3)c1C(N)=O | 6.2 | –
23 | NC(=O)c1c(NC(=O)Cn2nc(C(F)(F)F)c3c2CCCC3)sc2c1CCNC2 | 5.3 | –
24 | O=C(Cn1nc(C(F)(F)F)c2c1CCCC2)Nc1sc2c(c1C(=O)NC1CC1)CCCC2 | 6.2 | –
25 | O=C(Cn1nc(C(F)(F)F)c2c1CCCC2)Nc1sc2c(c1C(=O)NC1CNC1)CCCC2 | 6.5 | –
